Source: article PMC2193166 (The Journal of Experimental Medicine, 2000)
No end group written: not given here. *: point of attachment. 125I = [125I]*

Assays:
[1] = target: B/A254 (Homo sapiens, UniProt P25090+Q15722); experiment: ^3H-LTB4 binding, B/A254-transfected HEK293 cells
[2] = system: PMNs; experiment: Direct binding of ^125I-labeled MHC binding peptide with PMNs; set-up: species or system human; settings: n = 3, data not shown
[3] = system: human PMNs; experiment: Human PMN chemotaxis, 48-well microchamber; format: cell-based
Procedure, shortened: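 Freshly isolated human PMNs were preincubated with vehicle or test compound (10 nM) for 30 min at 37°C and loaded at 5 × 10^4/well into the upper wells of a 48-well chamber fitted with an uncoated 5-μm polycarbonate membrane. The lower wells held peptide (1 nM), test compound, or vehicle (RPMI, 0.1% ethanol). After 60 min at 37°C, migrated cells were Diff-Quik stained and counted by light microscopy. Migration index was chemoattractant over vehicle; three donors.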

[4] = target: T1, ALXR (Homo sapiens, UniProt P25090); settings: cited from earlier work
T1 sequence (P25090 1-351): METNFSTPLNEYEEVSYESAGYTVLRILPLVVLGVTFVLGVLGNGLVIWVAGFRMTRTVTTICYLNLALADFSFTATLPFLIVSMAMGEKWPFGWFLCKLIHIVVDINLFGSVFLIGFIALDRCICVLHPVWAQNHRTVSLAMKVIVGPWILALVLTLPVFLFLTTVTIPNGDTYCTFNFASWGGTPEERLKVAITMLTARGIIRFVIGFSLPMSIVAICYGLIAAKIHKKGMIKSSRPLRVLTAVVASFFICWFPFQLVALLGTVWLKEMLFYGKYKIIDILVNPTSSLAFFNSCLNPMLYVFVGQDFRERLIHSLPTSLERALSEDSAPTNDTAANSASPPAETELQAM

CCCCC/C=C\C[C@@H](O)/C=C/C=C\C=C\[C@@H](O)CCCC(=O)O [^3H-LTB4, [5,6,8,9,11,12, 14,15-^3H]-LTB4]
specific ^3H-LTB4 binding (in words) [1]: failed to specifically bind

^125I-labeled peptide: MHC binding peptide iodinated at the Tyr residue (MY(125I)FINILTL)
specific binding to PMNs [2]: nor did it show specific binding | PMN chemotaxis (in words) [3]: did not promote PMN chemotaxis

serum amyloid protein A [SAA]
concentration required to evoke responses [4]: micromolar
